From ChEMBL document CHEMBL1154677, “Microtubule-stabilizing activity of zampanolide, a potent macrolide isolated from the Tongan marine sponge Cacospongia mycofijiensis” (J Med Chem, 2009)
Active and inactive are the calls of the source. The calls are words filed in the database; no cut-off is given here.

Columns and labels:
1A9 [1] = assay: Cytotoxicity against human 1A9 cells assessed as interphase cells with microtubule bundles at 5 nM after 12 hrs by immunocytochemistry; type: functional
Summary of the method: (§1)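 1A9 cells on glass coverslips attached 24 h, then dosed at 0-20 nM for 12 h. Fixed in ice-cold methanol/acetone 1:1, blocked with 5% BSA in PBST, stained with anti-α-tubulin and Alexa 488 secondary plus DAPI, viewed by confocal microscopy. Percent of interphase cells with bundles and mitotic cells with multiple asters scored; n = 3 preparations.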

1A9 [2] = assay: Cytotoxicity against human 1A9 cells assessed as mitotic cells with multiple asters at 20 nM after 12 hrs by immunocytochemistry; type: functional; summary of the method: as §1
1A9 [3] = assay: Cytotoxicity against human 1A9 cells assessed as interphase cells with microtubule bundles at 20 nM after 12 hrs by immunocytochemistry; type: functional; summary of the method: as §1
1A9 [4] = assay: Cytotoxicity against human 1A9 cells assessed as mitotic cells with multiple asters at 5 nM after 12 hrs by immunocytochemistry; type: functional; summary of the method: as §1
1A9 [5] = assay: Cytotoxicity against human 1A9 cells assessed as interphase cells with microtubule bundles at 10 nM after 12 hrs by immunocytochemistry; type: functional; summary of the method: as §1
1A9 [6] = assay: Cytotoxicity against human 1A9 cells assessed as mitotic cells with multiple asters at 10 nM after 12 hrs by immunocytochemistry; type: functional; summary of the method: as §1
[7] = Cytotoxicity against p-glycoprotein overexpressing human A2780AD cells by MTT cell proliferation assay; type: functional, cell-based; details: A2780 ADR
Summary of the method: (§2)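 A2780 parental and P-gp-overexpressing A2780AD ovarian cells in RPMI-1640 with 10% fetal calf serum and 0.25 units/mL insulin.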

HL-60 [8] = assay: Cell cycle arrest in human HL60 cells assessed as accumulation in G2/M phase at 2 to 10 nM after 16 hrs by flow cytometry; type: functional, cell-based
Summary of the method: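 HL-60 cells in RPMI-1640 with 10% fetal calf serum, exposed 16 h over 2-10 nM. Propidium iodide stain, DNA content by flow cytometry, G2/M and subdiploid fractions scored.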

Tubulin (Homo sapiens) [9] = target: T1, Tubulin (Homo sapiens) (UniProt P68371+Q9H4B7+P0DPH7+P68366+Q13509+Q71U36+P04350+Q3ZCM7+P07437+P68363+Q9BQE3+Q6PEY2+Q13885+Q9BVA1+Q9BUF5); assay: Induction of tubulin polymerization in human 1A9 cells after 16 hrs by Western blotting; type: cell-based
Summary of the method: (§3)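 1A9 cells dosed for 16 h. Lysates split into soluble and particulate fractions at 14000g for 10 min, electrophoresed and immunoblotted for α-tubulin with Cy5 secondary. Percent polymerized = pellet band density / (soluble + pellet) by densitometry; four independent experiments.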

HL-60 [10] = assay: Cytotoxicity against human HL60 cells assessed as cell death at 10 nM after 48 hrs by Trypan blue exclusion test; type: functional, cell-based
Summary of the method: (§4)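 HL-60 cells exposed to drug, then viability counted by Trypan blue dye exclusion at 24 h and 48 h; n = 2 preparations.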

1A9 [11] = assay: Cytotoxicity against human 1A9 cells after 72 hrs by MTT assay; type: functional, cell-based; details: 1A9, 72 h
Summary of the method: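 1A9 ovarian carcinoma in RPMI-1640 with 10% fetal calf serum, penicillin-streptomycin and 0.25 units/mL insulin. 72 h exposure, MTT dye reduction, IC50 from dose-response curves; n = 6 preparations.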

HL-60 [12] = assay: Cytotoxicity against human HL60 cells assessed as increase in cell diameter after 48 hrs by Giemsa staining; type: functional, cell-based
Summary of the method: (§5)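 HL-60 cells given 2-8 nM for 48 h, cytospun onto slides, air-dried, fixed in 100% methanol, Giemsa-stained. Cell diameter measured and compared with untreated cells.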

1A9 [13] = assay: Cytotoxicity against human 1A9 cells assessed as interphase cells with microtubule bundles at 8 nM after 12 hrs by immunocytochemistry; type: functional; summary of the method: as §1
HL-60 [14] = assay: Cytotoxicity against human HL60 cells after 48 hrs by MTT assay; type: functional, cell-based; details: HL-60, 48 h
Summary of the method: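 HL-60 in RPMI-1640 with 10% fetal calf serum plus penicillin-streptomycin. 48 h drug exposure, growth by MTT dye reduction, IC50 from dose-response curves; n = 5 preparations.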

1A9 [15] = assay: Cytotoxicity against human 1A9 cells assessed as mitotic cells with multiple asters at 8 nM after 12 hrs by immunocytochemistry; type: functional; summary of the method: as §1
HL-60 [16] = assay: Cytotoxicity against human HL60 cells assessed as increase in cell diameter at 8 nM after 48 hrs by Giemsa staining; type: functional; summary of the method: as §5
A2780 [17] = assay: Cytotoxicity against human A2780 cells by MTT cell proliferation assay; type: functional, cell-based
HL-60 [18] = assay: Cytotoxicity against human HL60 cells at 2 nM after 24 hrs by Trypan blue exclusion test; type: functional, cell-based; summary of the method: as §4
Tubulin (Homo sapiens) [19] = target: T1, Tubulin (Homo sapiens); assay: Induction of tubulin polymerization in human 1A9 cells at 100 nM after 16 hrs by Western blotting; type: cell-based; summary of the method: as §3
A2780 [20] = assay: Selectivity ratio of IC50 for p-glycoprotein overexpressing human A2780AD cells to IC50 for human A2780 cells; type: functional; summary of the method: as §2
Bos taurus = species on record: Bos taurus; assay: Induction of bovine tubulin polymerization at 10 uM after 1hr in presence of 1 mM GTP
Summary of the method: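 Purified bovine brain tubulin, 2 μM, in 80 mM PIPES, 0.5 mM EGTA, 2 mM MgCl2, 1 mM GTP, pH 6.9, no MAPs. Reaction started by adding drug at 10 μM, 37 °C; ethanol 1% final in controls. A340 read every 30 s for 1 h; three experiments.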

| Compound | Activity (1A9 [1]) [%] | Activity (1A9 [2]) [%] | Activity (1A9 [3]) [%] | Activity (1A9 [4]) [%] | Activity (1A9 [5]) [%] | Activity (1A9 [6]) [%] | IC50 [7] [nM] | also measured |
| --- | --- | --- | --- | --- | --- | --- | --- | --- |
| CC(=O)O[C@H]1C(=O)[C@@]2(C)[C@H]([C@H](OC(=O)c3ccccc3)[C@]3(O)C[C@H](OC(=O)[C@H](O)[C@@H](NC(=O)c4ccccc4)c4ccccc4)C(C)=C1C3(C)C)[C@]1(OC(C)=O)CO[C@@H]1C[C@@H]2O [PACLITAXEL] | 13.7 | 52.2 | 81.9 | 6.6 | 76.5 | 43.3 | 415 |  |
| C=C1C[C@@H]2C/C=C/C(=O)C/C(C)=C\C=C\C(=O)O[C@H]([C@H](O)NC(=O)/C=C\C=C\C)C/C(C)=C/[C@H](C1)O2 [ZAMPANOLIDE] | 9.6 | 57.3 | 74.3 | 4.3 | 55 | 51.4 | 7.5 | Activity (HL-60 [8]): Active; Activity (Tubulin (Homo sapiens) [9]): Dose-dependent effect; Activity (HL-60 [10]): Active; IC50 (1A9 [11]): 14.3 nM; Activity (HL-60 [12]): Dose-dependent effect; Activity (1A9 [13]): 28.6%; IC50 (HL-60 [14]): 4.3 nM; Activity (1A9 [15]): 21.6%; Activity (HL-60 [16]): 28.7 micrometer; IC50 (A2780 [17]): 7.1 nM; Activity (HL-60 [18]): Active; Activity (Tubulin (Homo sapiens) [19]): Active; Ratio IC50 (A2780 [20]): 1.4; Activity (Bos taurus): Active |
